High-throughput results (PubChem BioAssay)
Compounds with a hit are over-represented: about 2.3% of the library has one in this group of screens.
TRPC4 block: inhibitors of mouse TRPC4 channel; Q9QUQ5; HEK293 TRPC4beta/mu-opioid, DAMGO-evoked Fluo4 calcium flux; stronger effect = lower value; B-score at 10 µM; 300,000 compounds, 0.39% hits; AID 2247;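 active = B-score over 3 SD under the library average, no early fluorescence shift, positive overall ratio signal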
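Assay system – HEK293 line stably carrying TRPC4beta and mu-opioid receptor · Doses – single dose · Detection – Fluo4 calcium-dye fluorescence, kinetic read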
TRPC4 agonist: TRPC4 (mouse) channel activation. 310,000 compounds, 0.49% hits. B-score at 10 µM. HEK293 TRPC4beta/mu-opioid, Fluo4 calcium fluorescence; stronger effect = higher value. Q9QUQ5;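 active = B-score above 5 SD of library B-scores, and initial fluorescence ratio not above library mean plus 5 SD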;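 note: positive B-score marks a calcium rise read as TRPC4 activation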
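System – HEK293 cells stably co-expressing mouse TRPC4beta and mu-opioid receptor · Signal – Fluo4 calcium-sensitive dye fluorescence, kinetic, 1 Hz baseline · Benchmarks – buffer (low) and maximal DAMGO (high) · Read-out – B score of integrated fluorescence ratio per well · Incubation – dye loading 45 min room temperature, 110 s kinetic read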
TRPC6 inh: mouse TRPC6 channel inhibition. B-score at 10 µM. AID 2553. 310,000 compounds, 1.1% hits. HEK293-TRPC6, membrane potential dye, ACh-evoked depolarization; stronger effect = lower value. Q61143;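 active = B-score under library mean minus 3 SD, initial fluorescence not abnormally high, positive integrated signal ratio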;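 note: B-score derived from integrated fluorescence ratio over the kinetic read; more negative B-score means stronger inhibition of depolarization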
TRPC4 PAM: allosteric potentiators of mouse TRPC4 channel; HEK293 TRPC4beta/mu-opioid, DAMGO EC20, Fluo-4 Ca2+ flux; stronger effect = higher value; B-score at 10 µM; Q9QUQ5; AID 2227; 310,000 compounds, 0.42% hits;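 active = B-score of calcium response area above 5 SD of library B-scores, with initial fluorescence ratio within 5 SD of library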;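 note: B-score of integrated fluorescence ratio over time as area under calcium response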
TRPC6 act: activates the mouse TRPC6 cation channel; HEK293-TRPC6 membrane potential dye fluorescence; stronger effect = higher value; B-score at 10 µM; 310,000 compounds, 0.13% hits;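 active = B-score of the integrated fluorescence ratio above library mean plus 3 SD, and starting fluorescence ratio within library mean plus 5 SD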;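 note: higher score means more depolarization so channel activation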
Numbers without * were called inactive; i = inactive.

SMILES	TRPC4 block	TRPC4 agonist	TRPC6 inh	TRPC4 PAM	TRPC6 act
CS(=O)c1ccccc1-c1nc(-c2ccc(Cl)cc2)no1 (stereo not given)	i	i	i	i	i
O=C(C1=C[C@H](c2ccc(C(F)(F)F)cc2)C[C@H](OCCCCO)O1)N1CCOCC1	i	133*	i	i	i
CCN1/C(=C/C=C/C=C/c2sc3ccccc3[n+]2CC)Sc2ccccc21	i	i	i	i	i
CC(C)(c1ccccc1)c1ccc(OCCCNCCO)cc1	-6*	i	i	i	i
COc1cc2c(cc1OC)C(C)N(C(=S)NC(=O)c1ccccc1)CC2 (stereo not given)	i	i	i	i	i
O=C(NCCCl)Nc1cccnc1Cl	i	i	i	i	i
CCOc1ccc2[nH]c3c(N4CCN(c5ccccn5)CC4)ncnc3c2c1	-6*	i	i	i	i
COc1ccc(CCN2C(=S)N(C)C(=O)C2CC(=O)Nc2ccc(F)cc2)cc1 (stereo not given)	i	120*	i	i	i
O=c1c2cn[nH]c2nc(SCc2c(F)cccc2F)n1-c1ccc(Cl)cc1	i	i	i	i	i
Cc1ccc(NC(=S)NC2CC3CCC(C2)N3Cc2ccco2)c(C)c1 (stereo not given)	i	116*	i	i	i
Cn1c(=O)c2sccc2n2c(CCCC(=O)Nc3ccccc3)nnc12	i	i	i	i	i
CCN(CC)CC(=O)Nc1cccc2c1C(=O)c1ccccc1C2=O	i	i	i	i	i
NC(=O)NC(CC(=O)NCc1ccc2c(c1)OCO2)c1ccccc1Cl (stereo not given)	i	i	i	i	i
COc1cc(OC)c(OC)cc1CN1CCN(Cc2ccc(SC)cc2)CC1	i	43*	i	i	i
Cc1ccc(Cl)cc1NC(C#N)c1ccccc1 (stereo not given)	i	i	i	i	i
O=C(Cc1ccccc1)NCCCN1CCN(CCCNC(=O)Cc2ccccc2)CC1	i	i	i	11*	i
CN(C)C(CNC(=O)Nc1cccc(Cl)c1)c1cccnc1 (stereo not given)	i	65*	i	i	i
CCCN1CN(Cc2ccco2)c2nc3ccccc3n2C1	-6*	i	i	i	i
Cc1c(Cl)cccc1NC(=S)N1CCCN(Cc2ccc(F)cc2)C1	i	44*	i	i	i
C=CCNCCCCOc1cccc(Br)c1	i	i	i	13*	i
Cc1cccc(C(=O)NC2CCN(C(=O)Nc3ccc(F)cc3)CC2)c1	i	i	i	i	i
CCCCN(CC)CCCNC(=S)Nc1ccc2nc3n(c(=O)c2c1)CCCCC3	i	i	i	10*	i
O=C(NC(=S)NCCc1ccccc1)c1cccc(Cl)c1	i	i	i	i	i
CC1CCCN(CCCNC(=O)c2ccc3c(c2)N(Cc2ccccc2F)C(=O)c2ccccc2S3(=O)=O)C1 (stereo not given)	i	114*	i	i	i
O=C(c1ccccc1)N1CCN(Cc2c[nH]c3ccccc23)CC1	i	i	i	i	i
SMILES	TRPC4 block	TRPC4 agonist	TRPC6 inh	TRPC4 PAM	TRPC6 act
CCCOc1ccc(-c2nc(SCc3ccccc3)[nH]c(=O)c2C#N)cc1OC	-7*	i	i	i	i
CC(OCC(O)CN(C)CCOc1ccccc1)c1ccc(Cl)cc1 (stereo not given)	-6*	i	i	i	i
Cc1ccc(C(C)C)c(OCCCCN2CCNCC2)c1	i	i	i	18*	i
C=CCNC(=S)N/N=C/c1ccc(C(C)(C)C)cc1	-6*	i	i	i	i
CC(C)(C)c1cc(C(=O)CCN2CCOCC2)cc(C(C)(C)C)c1O	i	i	i	11*	i
CCn1c(N2CCN(S(=O)(=O)c3ccccc3)CC2)nc2ccccc21	i	i	i	i	i
COc1ccc(Cl)cc1NC(=O)CCN1CCN(c2ccccc2C)CC1	i	i	i	i	i
CC(=O)N(c1ccc(Cl)cc1)c1c[nH]c2ccccc12	-6*	i	i	i	i
CNc1nc(N2CCc3ccccc32)ncc1F	i	i	i	47*	i
O=C(CNS(=O)(=O)c1ccc2ccccc2c1)NCCc1ccccn1	i	137*	i	i	i
O=C([C@H](Cc1ccccc1)N1C(=O)c2ccccc2C1=O)N1CCOCC1	i	i	i	i	i
COc1ccc(Br)cc1S(=O)(=O)Nc1ncccc1C	i	i	i	i	i
N/C(Cc1cccc2ccccc12)=N\OC(=O)Cc1cccs1	i	i	i	i	i
CC(=O)NCC1CCCN(Cc2cn(-c3ccccc3)nc2-c2ccc3c(c2)OCO3)C1 (stereo not given)	i	i	i	i	i
c1ccc(Cn2c(CN3CCCC3)nc3ccccc32)cc1	-7*	i	i	i	i
O=C(CNC1CCCCCC1)Nc1ccc(N2CCCC2)cc1	i	i	i	i	i
CCN(CC)CCCNC(=O)c1ccc2c3n(nc2c1)-c1ccc(Cl)cc1CO3	i	i	i	i	i
CCCN(CCC)CCNC(=S)Nc1ccc2nc3n(c(=O)c2c1)CCCCC3	i	88*	i	i	i
COCc1cc(C)nc(NC2CC(C)(C)NC(C)(C)C2)c1C#N	i	i	i	i	i
CN(CCc1ccccn1)C(=O)CC1C(=O)NCCN1Cc1ccc(-c2ccccc2)cc1 (stereo not given)	i	160*	i	i	i
OC1(c2ccccc2)CN(c2ccccc2)C2=[N+]1CCS2 (stereo not given)	-9*	72*	i	i	i
CCOc1ccc2ccccc2c1CNCCc1ccc(S(N)(=O)=O)cc1	-6*	i	i	i	i
O=C(CCn1c(=O)[nH]c2ccccc2c1=O)NCCSCc1ccccc1	i	i	i	i	i
O=C1c2ccc(Oc3ccc4c(c3)C(=O)N(CCCO)C4=O)cc2C(=O)N1CCCO	i	71*	i	i	i
CCn1cc(C(=O)N2CCN(c3ccc(C(C)=O)cc3)CC2)c2cc(OC)c(OC)cc2c1=O	i	i	i	i	i
Cc1nn(Cc2noc(C(=O)NCc3ccccn3)n2)c(C)c1Br	i	i	i	i	i
